Data taken from article PMC4090943 (Bioorganic & medicinal chemistry letters, 2014).

What was measured:
rat mGlu5 = rat mGlu5 (Rattus norvegicus, UniProt P31424); assay: Calcium mobilization mGlu5 assay; format: cell-based; conditions: HEK293A cells expressing rat mGlu5; EC80 glutamate; average of n ≥ 3
the other seven mGlus = assay: Cell based functional mGlu selectivity assays; conditions: 10μM
[1] = tested on: 68 clinically relevant GPCRs, ion channels, kinases, and transporters; assay: LeadProfilingScreen radioligand binding assay panel; conditions: 10 μM compound; 68 targets
[2] = Rat PO tissue distribution study; format: in vivo, male Sprague-Dawley rats; conditions: rat PO 10 mg/kg, 60 min
Procedure, shortened: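 Male Sprague-Dawley rats (n=2 per time point) received a single 10 mg/kg oral dose in 10% Tween 80 in 0.5% MC. At 60 min they were euthanized and decapitated, and blood, hepatic portal vein and brain were collected. After protein precipitation, plasma and brain homogenate supernatants were analysed by LC-MS/MS.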

marble burying [3] = assay: Mouse marble burying model of anxiety; format: in vivo; conditions: mice, IP, 15 minute pretreatment; P < 0.05 vs. vehicle, Dunnett's test
Procedure, shortened: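 Naïve mice given the test compound IP, with a vehicle control group, and then placed with glass marbles in deep bedding. The read-out was the number of marbles buried. n = 7-8 per dose. Each dose group was compared with the vehicle group by Dunnett's test (P < 0.05).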

[4] = non-human primate regulatory toxicology studies; cited from earlier work
marble burying [5] = conditions: mice; ref 7a,d; cited from earlier work

rat mGlu5, sequence (P31424 21-1203): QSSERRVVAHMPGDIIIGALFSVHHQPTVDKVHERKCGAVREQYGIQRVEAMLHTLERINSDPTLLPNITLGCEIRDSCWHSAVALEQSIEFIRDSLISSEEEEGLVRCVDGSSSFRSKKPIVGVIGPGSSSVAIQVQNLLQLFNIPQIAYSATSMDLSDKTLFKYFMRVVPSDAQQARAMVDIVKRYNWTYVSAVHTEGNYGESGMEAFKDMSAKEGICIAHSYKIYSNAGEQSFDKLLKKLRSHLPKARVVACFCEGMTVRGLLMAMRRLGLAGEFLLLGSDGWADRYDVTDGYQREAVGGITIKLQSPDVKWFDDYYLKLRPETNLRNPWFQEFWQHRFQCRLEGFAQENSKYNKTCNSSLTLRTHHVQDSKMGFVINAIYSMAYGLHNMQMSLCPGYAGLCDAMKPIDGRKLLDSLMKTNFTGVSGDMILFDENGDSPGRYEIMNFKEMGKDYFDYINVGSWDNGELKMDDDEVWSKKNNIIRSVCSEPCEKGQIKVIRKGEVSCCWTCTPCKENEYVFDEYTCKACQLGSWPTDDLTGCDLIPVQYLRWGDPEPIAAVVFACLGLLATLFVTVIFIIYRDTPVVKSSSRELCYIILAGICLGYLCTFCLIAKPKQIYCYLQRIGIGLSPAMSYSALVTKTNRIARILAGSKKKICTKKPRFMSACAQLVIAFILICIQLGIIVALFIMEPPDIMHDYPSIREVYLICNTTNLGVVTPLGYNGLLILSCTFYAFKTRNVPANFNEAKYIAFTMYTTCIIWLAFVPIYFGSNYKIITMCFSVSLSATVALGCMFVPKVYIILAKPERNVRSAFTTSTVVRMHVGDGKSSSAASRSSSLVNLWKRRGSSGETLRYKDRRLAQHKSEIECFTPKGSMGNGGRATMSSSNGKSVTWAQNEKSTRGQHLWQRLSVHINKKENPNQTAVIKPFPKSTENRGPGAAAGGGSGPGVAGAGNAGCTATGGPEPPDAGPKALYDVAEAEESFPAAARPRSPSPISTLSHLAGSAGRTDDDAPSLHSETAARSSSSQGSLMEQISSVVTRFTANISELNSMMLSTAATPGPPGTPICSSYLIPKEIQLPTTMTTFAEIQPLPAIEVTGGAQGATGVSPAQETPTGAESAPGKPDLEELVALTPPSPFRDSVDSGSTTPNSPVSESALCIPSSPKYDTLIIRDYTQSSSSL

For `O=C(Nc1cncc(Oc2cncc(F)c2)n1)c1cccc(Cl)c1F` [Compound 42], the “mGlu5 pIC50 (± SEM)” value (rat mGlu5) was less than 4.5.

With `O=C(Nc1cncc(Oc2cncc(F)c2)n1)c1cc(F)cc(F)c1` [Compound 46] the “mGlu5 pIC50 (± SEM)” value (rat mGlu5) was less than 4.5.

For `O=C(Nc1cncc(Oc2cncc(F)c2)n1)c1cc(Cl)cc(Cl)c1` [Compound 47], the “mGlu5 pIC50 (± SEM)” value (rat mGlu5) was less than 4.5.

For `COc1cc(OC)cc(C(=O)Nc2cncc(Oc3cncc(F)c3)n2)c1` [Compound 49], the “mGlu5 pIC50 (± SEM)” value (rat mGlu5) was less than 4.5.

In the case of `N#Cc1cc(F)cc(C(=O)Nc2cncc(Oc3cncc(F)c3)n2)c1` [Compound 50], the “mGlu5 pIC50 (± SEM)” value (rat mGlu5) is reported as less than 4.5.

With `O=C(Nc1cncc(Oc2cncc(F)c2)n1)c1cccnc1` [Compound 60] the “mGlu5 pIC50 (± SEM)” value (rat mGlu5) was less than 4.5.

With `O=C(Nc1cncc(Oc2cncc(F)c2)n1)c1cccnn1` [Compound 61] the “mGlu5 pIC50 (± SEM)” value (rat mGlu5) was less than 4.5.

With `O=C(Nc1cncc(Oc2cncc(F)c2)n1)c1ccncn1` [Compound 63] the “mGlu5 pIC50 (± SEM)” value (rat mGlu5) was less than 4.5.

With `Cc1ccc(C(=O)Nc2cncc(Oc3cncnc3)n2)s1` [Compound 65] the “mGlu5 pIC50 (± SEM)” value (rat mGlu5) was less than 4.5.

In the case of `O=C(Nc1cncc(Oc2cncnc2)n1)c1cc(Cl)ccn1` [Compound 68, 4-chloro-N-(6-(pyrimidin-5-yloxy)pyrazin-2-yl)picolinamide], the “activity against the other seven mGlus” value (the other seven mGlus) is reported as “no detectable activity”, the “significant responses (>50% inhibition of radioligand binding) in panel” value [1] is reported as “no significant responses were found” and the “HPV (hepatic portal vein) concentration” value [2] is reported as 1.31 µM. For the same molecule, the brain concentration [2] was 1450 nM, the plasma concentration [2] was 920 nM and the “doses giving statistically significant inhibition of marble burying” value (marble burying [3]) was “greater than or equal to 10 mg/kg”.

In the case of `O=C(c1ccc(OC(F)F)c(C#Cc2ccccn2)c1)N1Cc2cccnc2C1` [GRN-529], the toxicology finding [4] is listed as “biliary epithelial hyperplasia”.

For `Cc1cccc(C#Cc2ccccc2)n1` [MPEP], the “effect on marble burying” value (marble burying [5]) is given as “inhibit marble burying”.

For `CN1CC(=O)NC1=NC(=O)Nc1cccc(Cl)c1` [fenobam], the “effect on marble burying” value (marble burying [5]) is listed as “inhibit marble burying”.
